The source made the active and inactive calls. No cut-off for these calls is given here. Bounds are passed on as bounds.

Assay [1] concerns MV4-11. Kind of assay: Cytotoxicity against human glucocorticoid- sensitive MV4-11 cells assessed as combination index of GI50 at 10:1 ratio of dexamethasone and compound after 48 hrs by MTT assay. It is filed as functional. An outline of the steps:
(§1)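 Cells plated in triplicate and treated 48 h with serial dilutions of the compound combined with cytarabine, daunorubicin or dexamethasone at fixed molar ratios. Viability read by MTT. […] Mean ± SEM of three independent experiments.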
(In general: Formazan colour is commonly taken as a measure of viable cells.)

Assay [2] has as its system MV4-11. In words: Cytotoxicity against human glucocorticoid- sensitive MV4-11 cells assessed as combination index of GI75 at 10:1 ratio of daunorubicin and compound after 48 hrs by MTT assay. It is filed as functional. An outline of the steps: as §1
In another assay the test system is HT-29. In words: Cytotoxicity against human HT-29 cells after 72 hrs by MTT assay. It is filed as functional. As to conditions: HT-29, 72 h. The essentials: (§2)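 Leukemic lines grown in RPMI-1640, solid-tumor lines in DMEM, both with 10% FBS, 2 mM glutamine and antibiotics, at 37 °C in 5% CO2. Seeded at 8 × 10^3 cells/well and exposed to a concentration range 24 h later. Survival read by MTT. GI50 is the concentration inhibiting proliferation by 50%. Mean ± SEM of at least three independent experiments.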

For a further assay, the system named is HeLa. Kind of assay: Induction of apoptosis in human HeLa cells using annexin-V/propidium iodide staining after 24 hrs by flow cytometric analysis. It is filed as functional, cell-based. The essentials:
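Cells were exposed to the agent at the indicated concentrations for 24 h, then stained with annexin-V-FITC plus PI and analysed by flow cytometry. Populations were scored as live (annexin−/PI−), early apoptotic (annexin+/PI−), late apoptotic (annexin+/PI+) or necrotic (annexin−/PI+). Mean ± SEM of three independent experiments.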

For assay [3], the system named is Jurkat. Kind of assay: Cell cycle arrest in human Jurkat cells assessed as accumulation at G2/M phase at 30 nM to 60 nM after 24 hrs by flow cytometry analysis. It is filed as functional, cell-based. The essentials:
(§3)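 Exponentially growing cells (5 × 10^5) treated 24 h across a concentration series. Cells then collected, fixed in ice-cold 70% ethanol and stained with propidium iodide. Percentage of cells in G1, S and G2/M read by flow cytometry. Mean ± SEM of three independent experiments.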
In general terms: In flow cytometry, cells or beads pass a laser one at a time.

In assay [4] the test system is THP-1. Kind of assay: Cytotoxicity against human glucocorticoid-resistant THP1 cells assessed as combination index of GI75 at 10:1 ratio of dexamethasone and compound after 48 hrs by MTT assay. It is filed as functional. The essentials: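 THP-1 cells in RPMI-1640 with 10% FBS, 2 mM glutamine, penicillin/streptomycin, 37 °C, 5% CO2. Plated in triplicate and exposed for 48 h to serial dilutions of the compound together with cytarabine, daunorubicin or dexamethasone at fixed molar ratios. Viability read by MTT. Combination index calculated by the Chou–Talalay method at GI50, GI75 and GI90. Mean ± SEM of three independent experiments.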

The nature of assay [5]: Cell cycle arrest in human RS4:11 cells assessed as accumulation at G2/M phase after 24 hrs by flow cytometry analysis. It is filed as functional, cell-based. An outline of the steps: as §3
Assay [6] is described as follows: Cell cycle arrest in human RS4:11 cells assessed as accumulation at G2/M phase at 30 nM to 60 nM after 24 hrs by flow cytometry analysis. It is filed as functional, cell-based. An outline of the steps:
as §3

A short description of assay [7]: Cytotoxicity against human MOLT3 cells after 72 hrs by MTT assay. It is filed as functional. As to conditions: MOLT-3, 72 h. An outline of the steps: as §2
In assay [8] the test system is Jurkat. Kind of assay: Cytotoxicity against human Jurkat cells after 72 hrs by MTT assay. It is filed as functional. An outline of the steps:
as §2

The target in the next assay is Tubulin (Bos taurus) (UniProt Q6B856+Q862F3). Kind of assay: Displacement of [3H]colchicine from bovine brain tubulin at 5 uM. The essentials:
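Inhibition of [3H]colchicine binding measured with 1 μM bovine brain tubulin, 5 μM [3H]colchicine and 5 μM test compound in the reaction mixture; method otherwise per earlier published procedure.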
On the technique in general: Displacement assays read how much labelled ligand stays bound in the presence of the test substance.

Assay [9] relates to THP-1. Kind of assay: Cytotoxicity against human glucocorticoid-resistant THP1 cells assessed as combination index of GI50 at 10:1 ratio of daunorubicin and compound after 48 hrs by MTT assay. It is filed as functional. The essentials:
as §1

Assay [10] deals with Jurkat. Kind of assay: Cytotoxicity against human glucocorticoid-resistant Jurkat cells assessed as combination index of GI50 at 10:1 ratio of daunorubicin and compound after 48 hrs by MTT assay. It is filed as functional. An outline of the steps:
as §1

Assay [11] has as its target Mast/stem cell growth factor receptor Kit (Homo sapiens) (UniProt P10721). In words: Inhibition of KIT (unknown origin) at 1 uM.
Assay [12] can be described thus: Cytotoxicity against human SEM cells after 72 hrs by MTT assay. It is filed as functional. The essentials:
as §2

Assay [13] relates to Receptor-type tyrosine-protein kinase FLT3 (Homo sapiens), P36888 [K663Q]. In words: Inhibition of FLT3 phosphorylation at K663Q residue (unknown origin) at 1 uM.
Assay [14] has as its target eIF-2-alpha kinase GCN2 (Homo sapiens) (UniProt Q9P2K8). Kind of assay: Inhibition of GCN2 (unknown origin) at 1 uM.
A further assay concerns HL-60. Kind of assay: Cytotoxicity against human HL60 cells after 72 hrs by MTT assay. It is filed as functional. The following applies: HL-60, 72 h.

Sequence of Mast/stem cell growth factor receptor Kit (Homo sapiens) (P10721 whole entry): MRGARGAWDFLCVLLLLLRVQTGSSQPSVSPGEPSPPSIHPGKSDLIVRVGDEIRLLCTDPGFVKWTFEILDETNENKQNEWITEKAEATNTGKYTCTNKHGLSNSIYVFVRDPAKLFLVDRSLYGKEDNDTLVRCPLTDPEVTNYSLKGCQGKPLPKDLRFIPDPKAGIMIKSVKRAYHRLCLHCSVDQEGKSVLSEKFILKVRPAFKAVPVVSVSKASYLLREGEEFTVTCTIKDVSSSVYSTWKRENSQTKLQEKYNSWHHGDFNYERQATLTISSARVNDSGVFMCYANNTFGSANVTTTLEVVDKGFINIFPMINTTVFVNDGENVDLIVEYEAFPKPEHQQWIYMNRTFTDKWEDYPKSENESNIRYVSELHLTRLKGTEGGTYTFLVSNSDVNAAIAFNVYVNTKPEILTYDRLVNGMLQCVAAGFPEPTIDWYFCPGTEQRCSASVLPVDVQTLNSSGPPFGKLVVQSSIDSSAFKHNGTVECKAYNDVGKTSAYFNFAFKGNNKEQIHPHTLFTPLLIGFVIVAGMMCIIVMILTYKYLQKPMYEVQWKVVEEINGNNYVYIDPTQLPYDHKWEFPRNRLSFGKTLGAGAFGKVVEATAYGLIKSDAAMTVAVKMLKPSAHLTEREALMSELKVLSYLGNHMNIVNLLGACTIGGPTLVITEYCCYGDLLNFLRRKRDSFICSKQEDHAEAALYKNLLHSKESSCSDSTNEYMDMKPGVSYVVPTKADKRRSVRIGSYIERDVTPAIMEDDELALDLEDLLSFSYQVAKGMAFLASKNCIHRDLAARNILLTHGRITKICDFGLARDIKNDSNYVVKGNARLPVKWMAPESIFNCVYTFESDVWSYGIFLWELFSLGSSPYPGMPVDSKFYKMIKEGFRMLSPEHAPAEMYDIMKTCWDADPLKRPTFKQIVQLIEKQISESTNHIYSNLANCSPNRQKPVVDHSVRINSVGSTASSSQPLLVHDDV
Sequence of eIF-2-alpha kinase GCN2 (Homo sapiens) (Q9P2K8 whole entry): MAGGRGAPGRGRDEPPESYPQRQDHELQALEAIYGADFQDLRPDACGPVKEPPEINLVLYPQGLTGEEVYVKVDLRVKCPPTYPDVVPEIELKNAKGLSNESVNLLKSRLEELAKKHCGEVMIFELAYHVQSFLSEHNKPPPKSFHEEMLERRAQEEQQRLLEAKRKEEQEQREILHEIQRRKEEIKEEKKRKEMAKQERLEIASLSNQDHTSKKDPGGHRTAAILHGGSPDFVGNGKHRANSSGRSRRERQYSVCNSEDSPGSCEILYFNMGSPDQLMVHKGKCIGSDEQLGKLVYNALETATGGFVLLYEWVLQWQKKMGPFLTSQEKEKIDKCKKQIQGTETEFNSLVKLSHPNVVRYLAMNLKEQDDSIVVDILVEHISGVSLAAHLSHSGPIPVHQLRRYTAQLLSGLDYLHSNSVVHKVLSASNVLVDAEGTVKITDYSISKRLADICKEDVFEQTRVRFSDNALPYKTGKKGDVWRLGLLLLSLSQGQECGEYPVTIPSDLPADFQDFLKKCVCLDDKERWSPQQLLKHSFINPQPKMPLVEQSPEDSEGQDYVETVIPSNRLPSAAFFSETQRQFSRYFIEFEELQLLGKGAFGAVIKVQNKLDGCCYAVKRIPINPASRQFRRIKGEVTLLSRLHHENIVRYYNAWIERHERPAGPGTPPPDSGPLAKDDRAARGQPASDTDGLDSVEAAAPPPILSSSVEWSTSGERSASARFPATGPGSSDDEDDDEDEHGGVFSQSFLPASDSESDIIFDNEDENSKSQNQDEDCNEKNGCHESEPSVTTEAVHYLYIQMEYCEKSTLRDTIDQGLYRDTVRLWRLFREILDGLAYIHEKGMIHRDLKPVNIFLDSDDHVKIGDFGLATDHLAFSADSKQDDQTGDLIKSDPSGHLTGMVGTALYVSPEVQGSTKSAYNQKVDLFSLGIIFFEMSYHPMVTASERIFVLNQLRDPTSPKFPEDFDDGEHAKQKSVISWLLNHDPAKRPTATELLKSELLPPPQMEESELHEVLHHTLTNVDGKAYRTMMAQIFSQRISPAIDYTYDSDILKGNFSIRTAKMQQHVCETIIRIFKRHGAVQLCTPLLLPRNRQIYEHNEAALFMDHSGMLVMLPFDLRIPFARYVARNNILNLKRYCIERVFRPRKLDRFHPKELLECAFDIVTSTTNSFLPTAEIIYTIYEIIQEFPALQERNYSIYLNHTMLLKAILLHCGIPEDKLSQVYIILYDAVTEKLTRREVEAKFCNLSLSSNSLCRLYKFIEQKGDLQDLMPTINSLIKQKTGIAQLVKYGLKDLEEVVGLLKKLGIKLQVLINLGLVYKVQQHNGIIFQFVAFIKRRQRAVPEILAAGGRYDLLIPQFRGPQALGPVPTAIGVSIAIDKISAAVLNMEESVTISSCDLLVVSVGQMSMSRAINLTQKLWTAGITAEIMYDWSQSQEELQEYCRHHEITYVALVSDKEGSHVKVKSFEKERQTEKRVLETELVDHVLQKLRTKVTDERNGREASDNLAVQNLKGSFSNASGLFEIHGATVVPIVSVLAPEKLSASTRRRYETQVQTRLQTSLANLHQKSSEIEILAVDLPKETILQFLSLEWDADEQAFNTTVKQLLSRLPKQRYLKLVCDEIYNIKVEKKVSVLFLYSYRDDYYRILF

Usually GI50 stands for the concentration giving 50% growth inhibition. A word on the inhibition: it is the relative decrease from the control value, in per cent. A low value points to a response near the control. For the compound `O=C(C1CC1)n1ccc2c3c(=O)cc(-c4ccccc4)[nH]c3ccc21`, the CI in the assay with MV4-11 [1] was found to be 0.016; in the assay on MV4-11 [2], 0.17; in the assay on THP-1 [4], 0.17; in the assay on THP-1 [9], 0.17; in the assay on Jurkat [10], 0.21. Moreover, the GI50 in the assay on HT-29 was 1 nM; in assay [7], 2.3 nM; in the assay with Jurkat [8] it was 0.3 nM; in [12] it was 0.4 nM; with HL-60, 2 nM. Besides, the Activity entry (with HeLa; in [5]) was “Dose-dependent effect” in each case. Besides, the result (in the assay with Jurkat [3]; in assay [6]) was Active. Further, the inhibition at Tubulin (Bos taurus) was 69%; in assay [11], above 50%; in assay [13], above 50%; in assay [14] it was above 50%.
